Test results taken from ChEMBL document CHEMBL1152521, “Synthesis and biological evaluation of radioiodinated 2,5-diphenyl-1,3,4-oxadiazoles for detecting beta-amyloid plaques in the brain” (Bioorg Med Chem, 2009).
The source made the active and inactive calls. No cut-off for these calls is given here.

Assays:
[1] = species on record: Mus musculus; assay: Binding affinity to amyloid beta (1-42) in brain of transgenic 2576 mouse Alzheimer's model at 100 uM after 30 mins by thioflavin S staining-based fluorescence microscopic analysis
[2] = Octanol-phosphate buffer partition coefficient, log P at pH 7.4 by gamma counting of radioactivity
[3] = Displacement of [125I]IMPY from aggregated amyloid beta (1-42) by gamma counting
[4] = system: Blood; assay: Biodistribution in ddY mouse blood at 0.2 to 0.4 uCi, iv after 30 mins post-injection by gamma counting; type: ADME, organism-based; conditions: in vivo, 0.5 h
In short: (§1)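 Normal ddY mice (5-week-old, 22-25 g) received 0.2–0.4 μCi of the 125I-labelled agent by tail-vein injection in 100 μL saline containing 10 μL ethanol. Animals were killed at 2, 10, 30 or 60 min, and organs were removed, weighed and gamma counted. Values are % injected dose per gram, mean (SD) of 4-6 animals.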

[5] = system: Brain; assay: Biodistribution in ddY mouse brain at 0.2 to 0.4 uCi, iv after 30 mins post-injection by gamma counting; type: ADME, organism-based; conditions: in vivo, 0.5 h
In short: as §1

[6] = system: Heart; assay: Biodistribution in ddY mouse heart at 0.2 to 0.4 uCi, iv after 10 mins post-injection by gamma counting; type: ADME, organism-based; conditions: in vivo
In short: as §1

[7] = system: Stomach; assay: Biodistribution in ddY mouse stomach assessed per organ at 0.2 to 0.4 uCi, iv after 30 mins post-injection by gamma counting; type: ADME, organism-based; conditions: in vivo, 0.5 h
In short: (§2)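 Normal ddY mice (5-week-old, 22-25 g) were injected by tail vein with 0.2–0.4 μCi of 125I ligand in saline (100 μL) containing 10 μL ethanol. At 2, 10, 30 or 60 min the stomach was removed and gamma counted. Values are % injected dose per organ, mean (SD) of 4-6 animals.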

[8] = system: Blood; assay: Biodistribution in ddY mouse blood at 0.2 to 0.4 uCi, iv after 2 mins post-injection by gamma counting; type: ADME, organism-based; conditions: in vivo
In short: as §1

[9] = system: Pancreas; assay: Biodistribution in ddY mouse pancreas at 0.2 to 0.4 uCi, iv after 60 mins post-injection by gamma counting; type: ADME, organism-based; conditions: in vivo, 1 h
In short: as §1

[10] = system: Kidney; assay: Biodistribution in ddY mouse kidney at 0.2 to 0.4 uCi, iv after 60 mins post-injection by gamma counting; type: ADME, organism-based; conditions: in vivo, 1 h
In short: as §1

[11] = system: Pancreas; assay: Biodistribution in ddY mouse pancreas at 0.2 to 0.4 uCi, iv after 30 mins post-injection by gamma counting; type: ADME, organism-based; conditions: in vivo, 0.5 h
In short: as §1

[12] = system: Liver; assay: Biodistribution in ddY mouse liver at 0.2 to 0.4 uCi, iv after 2 mins post-injection by gamma counting; type: ADME, organism-based; conditions: in vivo
In short: as §1

[13] = system: Pancreas; assay: Biodistribution in ddY mouse pancreas at 0.2 to 0.4 uCi, iv after 2 mins post-injection by gamma counting; type: ADME, organism-based; conditions: in vivo
In short: as §1

[14] = system: Heart; assay: Biodistribution in ddY mouse heart at 0.2 to 0.4 uCi, iv after 60 mins post-injection by gamma counting; type: ADME, organism-based; conditions: in vivo, 1 h
In short: as §1

[15] = system: Liver; assay: Biodistribution in ddY mouse liver at 0.2 to 0.4 uCi, iv after 10 mins post-injection by gamma counting; type: ADME, organism-based; conditions: in vivo
In short: as §1

[16] = system: Stomach; assay: Biodistribution in ddY mouse stomach assessed per organ at 0.2 to 0.4 uCi, iv after 10 mins post-injection by gamma counting; type: ADME, organism-based; conditions: in vivo
In short: as §2

[17] = system: Heart; assay: Biodistribution in ddY mouse heart at 0.2 to 0.4 uCi, iv after 30 mins post-injection by gamma counting; type: ADME, organism-based; conditions: in vivo, 0.5 h
In short: as §1

[18] = system: Stomach; assay: Biodistribution in ddY mouse stomach assessed per organ at 0.2 to 0.4 uCi, iv after 2 mins post-injection by gamma counting; type: ADME, organism-based; conditions: in vivo
In short: as §2

[19] = system: Intestine; assay: Biodistribution in ddY mouse intestine at 0.2 to 0.4 uCi, iv after 10 mins post-injection by gamma counting; type: ADME, organism-based; conditions: in vivo
In short: as §1

[20] = system: Heart; assay: Biodistribution in ddY mouse heart at 0.2 to 0.4 uCi, iv after 2 mins post-injection by gamma counting; type: ADME, organism-based; conditions: in vivo
In short: as §1

[21] = system: Intestine; assay: Biodistribution in ddY mouse intestine at 0.2 to 0.4 uCi, iv after 30 mins post-injection by gamma counting; type: ADME, organism-based; conditions: in vivo, 0.5 h
In short: as §1

[22] = system: Spleen; assay: Biodistribution in ddY mouse spleen at 0.2 to 0.4 uCi, iv after 60 mins post-injection by gamma counting; type: ADME, organism-based; conditions: in vivo, 1 h
In short: as §1

[23] = system: Blood; assay: Biodistribution in ddY mouse blood at 0.2 to 0.4 uCi, iv after 10 mins post-injection by gamma counting; type: ADME, organism-based; conditions: in vivo
In short: as §1

[24] = system: Brain; assay: Biodistribution in ddY mouse brain at 0.2 to 0.4 uCi, iv after 10 mins post-injection by gamma counting; type: ADME, organism-based; conditions: in vivo
In short: as §1

[25] = system: Kidney; assay: Biodistribution in ddY mouse kidney at 0.2 to 0.4 uCi, iv after 10 mins post-injection by gamma counting; type: ADME, organism-based; conditions: in vivo
In short: as §1

[26] = system: Spleen; assay: Biodistribution in ddY mouse spleen at 0.2 to 0.4 uCi, iv after 2 mins post-injection by gamma counting; type: ADME, organism-based; conditions: in vivo
In short: as §1

[27] = system: Spleen; assay: Biodistribution in ddY mouse spleen at 0.2 to 0.4 uCi, iv after 10 mins post-injection by gamma counting; type: ADME, organism-based; conditions: in vivo
In short: as §1

[28] = system: Spleen; assay: Biodistribution in ddY mouse spleen at 0.2 to 0.4 uCi, iv after 30 mins post-injection by gamma counting; type: ADME, organism-based; conditions: in vivo, 0.5 h
In short: as §1

[29] = system: Brain; assay: Biodistribution in ddY mouse brain at 0.2 to 0.4 uCi, iv after 60 mins post-injection by gamma counting; type: ADME, organism-based; conditions: in vivo, 1 h
In short: as §1

[30] = system: Liver; assay: Biodistribution in ddY mouse liver at 0.2 to 0.4 uCi, iv after 30 mins post-injection by gamma counting; type: ADME, organism-based; conditions: in vivo, 0.5 h
In short: as §1

[31] = system: Stomach; assay: Biodistribution in ddY mouse stomach assessed per organ at 0.2 to 0.4 uCi, iv after 60 mins post-injection by gamma counting; type: ADME, organism-based; conditions: in vivo, 1 h
In short: as §2

[32] = system: Kidney; assay: Biodistribution in ddY mouse kidney at 0.2 to 0.4 uCi, iv after 2 mins post-injection by gamma counting; type: ADME, organism-based; conditions: in vivo
In short: as §1

[33] = system: Intestine; assay: Biodistribution in ddY mouse intestine at 0.2 to 0.4 uCi, iv after 60 mins post-injection by gamma counting; type: ADME, organism-based; conditions: in vivo, 1 h
In short: as §1

[34] = system: Pancreas; assay: Biodistribution in ddY mouse pancreas at 0.2 to 0.4 uCi, iv after 10 mins post-injection by gamma counting; type: ADME, organism-based; conditions: in vivo
In short: as §1

[35] = system: Intestine; assay: Biodistribution in ddY mouse intestine at 0.2 to 0.4 uCi, iv after 2 mins post-injection by gamma counting; type: ADME, organism-based; conditions: in vivo
In short: as §1

[36] = system: Blood; assay: Biodistribution in ddY mouse blood at 0.2 to 0.4 uCi, iv after 60 mins post-injection by gamma counting; type: ADME, organism-based; conditions: in vivo, 1 h
In short: as §1

[37] = system: Brain; assay: Biodistribution in ddY mouse brain at 0.2 to 0.4 uCi, iv after 2 mins post-injection by gamma counting; type: ADME, organism-based; conditions: in vivo
In short: as §1

[38] = system: Liver; assay: Biodistribution in ddY mouse liver at 0.2 to 0.4 uCi, iv after 60 mins post-injection by gamma counting; type: ADME, organism-based; conditions: in vivo, 1 h
In short: as §1

[39] = system: Kidney; assay: Biodistribution in ddY mouse kidney at 0.2 to 0.4 uCi, iv after 30 mins post-injection by gamma counting; type: ADME, organism-based; conditions: in vivo, 0.5 h
In short: as §1

[40] = species on record: Mus musculus; assay: Binding affinity to amyloid beta (1-42) in normal mouse brain at 100 uM after 30 mins by thioflavin S staining-based fluorescence microscopic analysis

COc1ccc(-c2nnc(-c3ccc(I)cc3)o2)cc1
Activity [1]: Active | logD [2]: 2.58 | Ki [3]: 46.1 nM

CN(C)c1ccc(-c2nnc(-c3ccc([125I])cc3)o2)cc1
Drug uptake [4]: 2.53 % ID/g | Drug uptake [5]: 3.16 % ID/g | Drug uptake [6]: 3.55 % ID/g | Drug uptake [7]: 4.79 %ID | Drug uptake [8]: 3.28 % ID/g | Drug uptake [9]: 2.14 % ID/g | Drug uptake [10]: 3.81 % ID/g | Drug uptake [11]: 2.5 % ID/g | Drug uptake [12]: 15.87 % ID/g | Drug uptake [13]: 5.32 % ID/g | Drug uptake [14]: 1.54 % ID/g | Drug uptake [15]: 19.12 % ID/g | Drug uptake [16]: 4.73 %ID | Drug uptake [17]: 2.03 % ID/g | Drug uptake [18]: 1.4 %ID | Drug uptake [19]: 11.34 % ID/g | Drug uptake [20]: 3.99 % ID/g | Drug uptake [21]: 12.58 % ID/g | Drug uptake [22]: 2.05 % ID/g | Drug uptake [23]: 3.51 % ID/g | Drug uptake [24]: 5.93 % ID/g | Drug uptake [25]: 7.8 % ID/g | Drug uptake [26]: 3.56 % ID/g | Drug uptake [27]: 4.1 % ID/g | Drug uptake [28]: 2.63 % ID/g | Drug uptake [29]: 1.78 % ID/g | Drug uptake [30]: 12.64 % ID/g | Drug uptake [31]: 5.5 %ID | Drug uptake [32]: 9.14 % ID/g | Drug uptake [33]: 16.22 % ID/g | Drug uptake [34]: 4.39 % ID/g | Drug uptake [35]: 2.28 % ID/g | Drug uptake [36]: 2.21 % ID/g | Drug uptake [37]: 2.98 % ID/g | Drug uptake [38]: 10.01 % ID/g | Drug uptake [39]: 5.71 % ID/g

COc1ccc(-c2nnc(-c3ccc([125I])cc3)o2)cc1
Drug uptake [4]: 1.26 % ID/g | Drug uptake [5]: 1.04 % ID/g | Drug uptake [6]: 1.73 % ID/g | Drug uptake [7]: 3.12 %ID | Drug uptake [8]: 1.84 % ID/g | Drug uptake [9]: 0.57 % ID/g | Drug uptake [10]: 2.48 % ID/g | Drug uptake [11]: 0.96 % ID/g | Drug uptake [12]: 9.6 % ID/g | Drug uptake [13]: 4.74 % ID/g | Drug uptake [14]: 0.43 % ID/g | Drug uptake [15]: 12.6 % ID/g | Drug uptake [16]: 1.41 %ID | Drug uptake [17]: 0.92 % ID/g | Drug uptake [18]: 0.71 %ID | Drug uptake [19]: 4.49 % ID/g | Drug uptake [20]: 4.8 % ID/g | Drug uptake [21]: 10.06 % ID/g | Drug uptake [22]: 0.6 % ID/g | Drug uptake [23]: 1.6 % ID/g | Drug uptake [24]: 2.74 % ID/g | Drug uptake [25]: 4.85 % ID/g | Drug uptake [26]: 2.44 % ID/g | Drug uptake [27]: 1.51 % ID/g | Drug uptake [28]: 0.8 % ID/g | Drug uptake [29]: 0.36 % ID/g | Drug uptake [30]: 8.07 % ID/g | Drug uptake [31]: 2.9 %ID | Drug uptake [32]: 7.14 % ID/g | Drug uptake [33]: 19.85 % ID/g | Drug uptake [34]: 1.98 % ID/g | Drug uptake [35]: 2.07 % ID/g | Drug uptake [36]: 0.8 % ID/g | Drug uptake [37]: 3.75 % ID/g | Drug uptake [38]: 4.65 % ID/g | Drug uptake [39]: 4.36 % ID/g

CN(C)c1ccc(-c2nc(-c3ccc(I)cc3)no2)cc1
logD [2]: 3.22

Oc1ccc(-c2nnc(-c3ccc(I)cc3)o2)cc1
Ki [3]: 230 nM

OCCOCCOc1ccc(-c2nnc(-c3ccc(I)cc3)o2)cc1
Ki [3]: 349 nM

COc1ccc(-c2nc(-c3ccc(I)cc3)no2)cc1
logD [2]: 3.37

OCCOc1ccc(-c2nnc(-c3ccc(I)cc3)o2)cc1
Ki [3]: 282 nM

CN(C)c1ccc(-c2nnc(-c3ccc(I)cc3)o2)cc1
Activity [1]: Active | logD [2]: 2.43 | Ki [3]: 20.1 nM | Activity [40]: inactive

OCCOCCOCCOc1ccc(-c2nnc(-c3ccc(I)cc3)o2)cc1
Ki [3]: 258 nM
